Measurements taken from ChEMBL document CHEMBL1137343, “4-arylazo-3,5-diamino-1H-pyrazole CDK inhibitors: SAR study, crystal structure in complex with CDK2, selectivity, and cellular effects” (J Med Chem, 2006).

What was measured:
G-361 [1] = assay: Viability of G361 cells at 100 uM; format: functional, Homo sapiens
Outline: (§1)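 Cells grown in DMEM with 10% FCS and 4 mM glutamine at 37 °C, plated in 96-well format, preincubated 12 h, then exposed 72 h. Live cells measured by Calcein AM (1 h) fluorescence at 485/538 nm; % viable cells given at 100 µM compound.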

HOS [2] = assay: Viability of HOS cells at 100 uM; format: functional, Homo sapiens; outline: as §1
K562 [3] = assay: Viability of K562 cells at 100 uM; format: functional, Homo sapiens; outline: as §1
HOS [4] = assay: Antiproliferative activity against HOS cell line; format: functional, cell-based; details: Homo sapiens
Outline: (§2)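 Cells grown in DMEM with 10% FCS, glutamine and penicillin/streptomycin at 37 °C, seeded in 96-well plates and preincubated 12 h. Compounds were added in 6-fold dilutions (1-100 µM) for 72 h. IC50 taken from dose-response curves.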

[5] = molecular target: T1, Cyclin-dependent kinase 2/cyclin E (Homo sapiens, UniProt P24941); assay: Inhibition of CDK2/Cyclin E in presence of 15 uM ATP; format: protein-complex assay
K562 [6] = assay: Antiproliferative activity against K562 cell line; format: functional, cell-based; details: Homo sapiens; outline: as §2
MCF7 [7] = assay: Antiproliferative activity against MCF7 cell line; format: functional, cell-based; details: Homo sapiens; outline: as §2
MCF7 [8] = assay: Viability of MCF7 cells at 100 uM; format: functional, Homo sapiens; outline: as §1
G-361 [9] = assay: Antiproliferative activity against G361 cell line; format: functional, cell-based; details: Homo sapiens; outline: as §2
[10] = molecular target: T1, Cyclin-dependent kinase 2/cyclin E; assay: Inhibition of CDK2/Cyclin E in presence of 100 uM ATP; format: protein-complex assay
[11] = molecular target: Cyclin-dependent kinase 4/cyclin D1 (Homo sapiens, UniProt P11802); assay: Inhibition of CDK4/Cyclin D1 in presence of 100 uM ATP; format: protein-complex assay
[12] = molecular target: Cyclin-dependent kinase 7/ cyclin H (Homo sapiens, UniProt P50613); assay: Inhibition of CDK7/Cyclin H in presence of 100 uM ATP; format: protein-complex assay
CDK9/cyclin T1 = CDK9/cyclin T1 (Homo sapiens, UniProt P50750); assay: Inhibition of CDK9/Cyclin T1 in presence of 100 uM ATP; format: protein-complex assay
[13] = molecular target: Cyclin-dependent kinase 1/cyclin B (Homo sapiens, UniProt P06493); assay: Inhibition of CDK1/Cyclin B in presence of 100 uM ATP; format: protein-complex assay
[14] = molecular target: Cyclin-dependent kinase 2/cyclin A (Homo sapiens, UniProt P24941); assay: Inhibition of CDK2/Cyclin A in presence of 100 uM ATP; format: protein-complex assay

Sequence of Cyclin-dependent kinase 7/ cyclin H (P51946 whole entry): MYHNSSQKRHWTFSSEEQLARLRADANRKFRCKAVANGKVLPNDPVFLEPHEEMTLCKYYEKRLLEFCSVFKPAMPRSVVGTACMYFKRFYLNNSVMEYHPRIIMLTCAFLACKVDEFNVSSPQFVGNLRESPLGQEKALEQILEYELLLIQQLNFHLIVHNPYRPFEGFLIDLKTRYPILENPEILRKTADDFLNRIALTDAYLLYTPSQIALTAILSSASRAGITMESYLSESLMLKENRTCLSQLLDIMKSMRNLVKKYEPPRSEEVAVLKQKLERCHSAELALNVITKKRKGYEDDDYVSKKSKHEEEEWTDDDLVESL
Sequence of Cyclin-dependent kinase 7/ cyclin H (P50613 whole entry): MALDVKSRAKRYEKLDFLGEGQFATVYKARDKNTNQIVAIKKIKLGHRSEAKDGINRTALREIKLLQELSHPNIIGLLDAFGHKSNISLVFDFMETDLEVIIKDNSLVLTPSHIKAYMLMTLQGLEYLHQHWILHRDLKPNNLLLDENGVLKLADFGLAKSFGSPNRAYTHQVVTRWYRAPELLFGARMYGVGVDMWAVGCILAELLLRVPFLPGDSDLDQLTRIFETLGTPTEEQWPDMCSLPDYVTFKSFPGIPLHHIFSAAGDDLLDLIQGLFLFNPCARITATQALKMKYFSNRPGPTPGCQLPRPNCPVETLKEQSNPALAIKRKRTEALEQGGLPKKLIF
Sequence of CDK9/cyclin T1 (O60563 whole entry): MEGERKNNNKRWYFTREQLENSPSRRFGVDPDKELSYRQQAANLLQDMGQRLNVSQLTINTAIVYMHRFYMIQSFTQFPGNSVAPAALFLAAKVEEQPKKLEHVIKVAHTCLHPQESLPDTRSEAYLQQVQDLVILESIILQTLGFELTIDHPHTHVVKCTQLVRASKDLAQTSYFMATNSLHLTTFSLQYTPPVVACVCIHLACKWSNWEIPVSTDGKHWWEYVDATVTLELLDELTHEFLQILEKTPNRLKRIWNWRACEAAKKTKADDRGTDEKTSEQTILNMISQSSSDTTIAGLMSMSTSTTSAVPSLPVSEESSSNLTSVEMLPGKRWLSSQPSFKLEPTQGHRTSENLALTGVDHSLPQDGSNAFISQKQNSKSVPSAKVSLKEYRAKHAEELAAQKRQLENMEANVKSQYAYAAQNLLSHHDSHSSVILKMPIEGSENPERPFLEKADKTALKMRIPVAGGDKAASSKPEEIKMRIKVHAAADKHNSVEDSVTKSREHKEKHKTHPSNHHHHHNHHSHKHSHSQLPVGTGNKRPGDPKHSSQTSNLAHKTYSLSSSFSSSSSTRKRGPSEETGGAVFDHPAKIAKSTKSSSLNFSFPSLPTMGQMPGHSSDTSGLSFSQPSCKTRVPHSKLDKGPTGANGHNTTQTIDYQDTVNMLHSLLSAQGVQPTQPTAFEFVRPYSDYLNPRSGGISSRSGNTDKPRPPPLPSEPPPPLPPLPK
Sequence of CDK9/cyclin T1 (P50750 whole entry): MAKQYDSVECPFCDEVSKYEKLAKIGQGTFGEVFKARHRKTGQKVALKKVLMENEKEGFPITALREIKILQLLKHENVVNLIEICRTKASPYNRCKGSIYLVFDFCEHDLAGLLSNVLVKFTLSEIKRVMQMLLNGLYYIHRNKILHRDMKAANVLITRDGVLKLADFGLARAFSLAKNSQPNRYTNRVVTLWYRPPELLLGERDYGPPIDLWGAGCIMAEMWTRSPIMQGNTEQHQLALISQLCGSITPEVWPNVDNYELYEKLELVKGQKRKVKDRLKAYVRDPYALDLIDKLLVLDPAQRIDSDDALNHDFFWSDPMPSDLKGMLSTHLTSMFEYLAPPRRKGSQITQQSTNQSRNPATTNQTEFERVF
Sequence of Cyclin-dependent kinase 4/cyclin D1 (P11802 whole entry): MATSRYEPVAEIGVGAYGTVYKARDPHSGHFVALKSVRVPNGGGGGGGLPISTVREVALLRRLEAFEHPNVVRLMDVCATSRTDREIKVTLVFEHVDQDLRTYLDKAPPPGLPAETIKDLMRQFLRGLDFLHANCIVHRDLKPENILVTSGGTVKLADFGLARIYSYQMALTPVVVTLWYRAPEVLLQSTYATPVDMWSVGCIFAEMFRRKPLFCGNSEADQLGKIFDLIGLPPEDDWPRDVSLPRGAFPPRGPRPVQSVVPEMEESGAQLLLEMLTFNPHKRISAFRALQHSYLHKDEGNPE
Sequence of Cyclin-dependent kinase 4/cyclin D1 (P24385 whole entry, further chain): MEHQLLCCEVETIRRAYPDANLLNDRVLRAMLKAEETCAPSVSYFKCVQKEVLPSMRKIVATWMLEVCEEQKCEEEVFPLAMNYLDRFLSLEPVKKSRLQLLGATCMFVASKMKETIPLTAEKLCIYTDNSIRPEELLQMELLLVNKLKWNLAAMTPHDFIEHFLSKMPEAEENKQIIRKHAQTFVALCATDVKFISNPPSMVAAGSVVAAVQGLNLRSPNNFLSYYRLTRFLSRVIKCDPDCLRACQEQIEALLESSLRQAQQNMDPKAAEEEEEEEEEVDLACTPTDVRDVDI

SMILES	Activity (G-361 [1])	Activity (HOS [2])	Activity (K562 [3])	IC50 (HOS [4])	IC50 [5]	IC50 (K562 [6])	IC50 (MCF7 [7])	Activity (MCF7 [8])	IC50 (G-361 [9])	IC50 [10]	IC50 [11]	IC50 [12]	IC50 (CDK9/cyclin T1)	IC50 [13]	IC50 [14]
Nc1n[nH]c(N)c1/N=N/c1ccc(C(=O)O)cc1	86%	92%	96%	> 100 µM	> 100 µM	> 100 µM	> 100 µM	97%	> 100 µM						
Nc1n[nH]c(N)c1/N=N/c1cccc(O)c1	70%	83%	53%	> 100 µM	6 µM	> 100 µM	> 100 µM	71%	> 100 µM	51 µM	56 µM	82 µM	1.5 µM	> 100 µM	> 100 µM
Nc1n[nH]c(N)c1/N=N/c1cccc([N+](=O)[O-])c1	69%	95%	28%	> 100 µM	23 µM	79 µM	65 µM	44%	> 100 µM	68 µM	70 µM	> 100 µM	12.4 µM	> 100 µM	> 100 µM
Nc1n[nH]c(N)c1/N=N/c1ccccc1[N+](=O)[O-]	58%	57%	48%	> 100 µM	6.1 µM	100 µM	> 100 µM	62%	> 100 µM	22 µM	16 µM	77 µM	5.6 µM	42 µM	88 µM
Nc1n[nH]c(N)c1/N=N/c1ccc([N+](=O)[O-])cc1	61%	80%	25%	> 100 µM	40 µM	71 µM	> 100 µM	60%	> 100 µM						
Nc1n[nH]c(N)c1/N=N/c1ccccc1CO	84%	87%	86%	> 100 µM	17 µM	> 100 µM	> 100 µM	51%	> 100 µM	77 µM	> 100 µM	> 100 µM	26 µM	> 100 µM	> 100 µM
